In ChEMBL document CHEMBL1759864, “Synthesis and proteasome inhibition of lithocholic acid derivatives” (Bioorg Med Chem Lett, 2011):
Calls of active or inactive are those of the source. No cut-off for these calls is given here. Where a SMILES comes first, the peptide text is derived from it.

Experiments:
[1] = Inhibition of chymotrypsin-like activity of 20S proteasome
[2] = Inhibition of trypsin-like activity of 20S proteasome
[3] = Inhibition of caspase-like activity of 20S proteasome
[4] = system: HeLa; experiment: Inhibition of proteasome activity in human HeLa cells transfected with UbG76V-GFP assessed as accumulation of ubiquitinG76V-GFP at 7.5 uM after 24 hrs by fluorescence microscopy
Summary of the method: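 HeLa cells stably expressing Ub^G76V-GFP, grown in DMEM with 10% heat-inactivated FBS at 37 °C, humidified. Cells seeded at 10,000 per well and exposed to compound at 7.5 µM for 24 h. Proteasome block is read as intracellular Ub^G76V-GFP accumulation (green fluorescence), documented by fluorescence microscopy against untreated cells.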

| inhibition [1] | SMILES | IC50 [1] | further results |
| --- | --- | --- | --- |
|  | C[C@H](CCC(=O)O)[C@H]1CC[C@H]2[C@@H]3CC[C@@H]4C[C@H](OC(=O)COCC(=O)O)CC[C@]4(C)[C@H]3CC[C@]12C | 6.9 µM |  |
|  | C[C@H](CCC(=O)O)[C@H]1CC[C@H]2[C@@H]3CC[C@@H]4C[C@H](OC(=O)CCCC(=O)O)CC[C@]4(C)[C@H]3CC[C@]12C | 10.8 µM |  |
|  | C[C@H](CCC(=O)O)[C@H]1CC[C@H]2[C@@H]3CC[C@@H]4C[C@H](OC(=O)CCCCC(=O)O)CC[C@]4(C)[C@H]3CC[C@]12C | 3.5 µM |  |
|  | CC(CC(=O)O[C@@H]1CC[C@@]2(C)[C@H](CC[C@@H]3[C@@H]2CC[C@]2(C)[C@@H]([C@H](C)CCC(=O)O)CC[C@@H]32)C1)C(=O)O (some centres not stated) | 11.5 µM |  |
| inactive | CCOC(=O)CC[C@@H](C)[C@H]1CC[C@H]2[C@@H]3CC[C@@H]4C[C@H](OC(=O)CCCCCC(=O)O)CC[C@]4(C)[C@H]3CC[C@]12C |  |  |
| inactive | COC(=O)CC[C@@H](C)[C@H]1CC[C@H]2[C@@H]3CC[C@@H]4C[C@H](O)CC[C@]4(C)[C@H]3CC[C@]12C |  |  |
|  | C[C@H](CCC(=O)O)[C@H]1CC[C@H]2[C@@H]3CC[C@@H]4C[C@H](OC(=O)Cc5cccc(CC(=O)O)c5)CC[C@]4(C)[C@H]3CC[C@]12C | 1.9 µM | IC50 [2]: 9.1 µM; IC50 [3]: 6.5 µM |
|  | C[C@H](CCC(=O)O)[C@H]1CC[C@H]2[C@@H]3CC[C@@H]4C[C@H](O)CC[C@]4(C)[C@H]3CC[C@]12C [LITHOCHOLIC ACID] | 18.1 µM |  |
|  | C[C@H](CCC(=O)O)[C@H]1CC[C@H]2[C@@H]3CC[C@@H]4C[C@H](OC(=O)CC5(CC(=O)O)CCCC5)CC[C@]4(C)[C@H]3CC[C@]12C | 2.2 µM | inhibition [4]: Active |
| inactive | CCOC(=O)CC[C@@H](C)[C@H]1CC[C@H]2[C@@H]3CC[C@@H]4C[C@H](O)CC[C@]4(C)[C@H]3CC[C@]12C |  |  |
|  | CC(C(=O)O)C(C)C(=O)O[C@@H]1CC[C@@]2(C)[C@H](CC[C@@H]3[C@@H]2CC[C@]2(C)[C@@H]([C@H](C)CCC(=O)O)CC[C@@H]32)C1 (some centres not stated) | 5.8 µM |  |
|  | C[C@H](CCC(=O)O)[C@H]1CC[C@H]2[C@@H]3CC[C@@H]4C[C@H](OC(=O)c5ccccc5C(=O)O)CC[C@]4(C)[C@H]3CC[C@]12C | 8.6 µM |  |
| inactive | COC(=O)CC[C@@H](C)[C@H]1CC[C@H]2[C@@H]3CC[C@@H]4C[C@H](OC(=O)Cc5cccc(CC(=O)O)c5)CC[C@]4(C)[C@H]3CC[C@]12C |  |  |
|  | C[C@H](CCC(=O)O)[C@H]1CC[C@H]2[C@@H]3CC[C@@H]4C[C@H](OC(=O)CCC(=O)O)CC[C@]4(C)[C@H]3CC[C@]12C | 10.3 µM |  |
|  | C[C@H](CCC(=O)O)[C@H]1CC[C@H]2[C@@H]3CC[C@@H]4C[C@H](OC(=O)[C@@H]5CCCC[C@H]5C(=O)O)CC[C@]4(C)[C@H]3CC[C@]12C | 8.5 µM |  |
| inactive | C[C@H](CCC(=O)O)[C@H]1CC[C@H]2[C@@H]3CC[C@@H]4C[C@H](OC(=O)CCCCCC(=O)O)CC[C@]4(C)[C@H]3CC[C@]12C |  |  |
|  | CSCC[C@@H](C=O)NC(=O)[C@H](CC(C)C)NC(=O)[C@H](CC(C)C)NC(C)=O (Ac-Leu-Leu-Met-aldehyde) | 5.2 µM |  |
|  | C[C@H](CCC(=O)O)[C@H]1CC[C@H]2[C@@H]3CC[C@@H]4C[C@H](OC(=O)Cc5ccc(CC(=O)O)cc5)CC[C@]4(C)[C@H]3CC[C@]12C | 3.8 µM |  |

| SMILES | inhibition [1] | IC50 [1] | further results |
| --- | --- | --- | --- |
| COC(=O)CC[C@@H](C)[C@H]1CC[C@H]2[C@@H]3CC[C@@H]4C[C@H](OC(=O)CCCCCC(=O)O)CC[C@]4(C)[C@H]3CC[C@]12C | inactive |  |  |
